In ChEMBL document CHEMBL5058577, “EUbOPEN Chemogenomics Library 2 (Multiplex)” (2022):

Test system: HEK-293T
Assay: Multiplex assay against HEK293T
Assay type: toxicity, cell-based
Details: human
Outline: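 Hoechst33342, BioTracker Green Microtubule Cytoskeleton Dye, MitoTracker Red and Annexin V Alexa Fluor 680 were added to live cells at seeding, and imaging on a CQ1 microscope at 37°C and 5% CO2 followed compound addition. Gating by CellPathfinder machine learning separated cells into Hoechst high-intensity objects or normal cells, then normal cells into healthy, pyknosed or fragmented nuclei, then pyknosed cells into mitotic or apoptotic. Per cents of healthy-nucleus cells are reported for the tubulin, mitochondrial-mass and membrane-permeability phenotypes.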

[1] = 12 h, 1 µM, compound concentration 1 uM, replicate 1
[2] = 12 h, 1 µM, compound concentration 1 uM, replicate 2
[3] = 12 h, 10 µM, compound concentration 10 uM, replicate 1
[4] = 12 h, 10 µM, compound concentration 10 uM, replicate 2
[5] = 24 h, 1 µM, compound concentration 1 uM, replicate 1
[6] = 24 h, 1 µM, compound concentration 1 uM, replicate 2
[7] = 24 h, 10 µM, compound concentration 10 uM, replicate 1
[8] = 24 h, 10 µM, compound concentration 10 uM, replicate 2
[9] = 48 h, 1 µM, compound concentration 1 uM, replicate 1
[10] = 48 h, 1 µM, compound concentration 1 uM, replicate 2
[11] = 48 h, 10 µM, compound concentration 10 uM, replicate 1
[12] = 48 h, 10 µM, compound concentration 10 uM, replicate 2

C=CCN1C[C@H](C(=O)N(CCCN(C)C)C(=O)NCC)C[C@@H]2c3cccc4[nH]cc(c34)C[C@H]21 [CABERGOLINE]
Population Apoptotic (%) [1]: 36%
Population Fragmented Nuclei (%) [1]: 4%
Population Healthy Nuclei (%) [1]: 76%
Population Hoechst High Intensity Objects (%) [1]: 8%
Population Membrane Permeable-Phenotype (%) [1]: 0%
Population Mitochondria Different-Phenotype (%) [1]: 51%
Population Mitotic Cells (%) [1]: 63%
Population Normal (%) [1]: 91%
Population Pyknosed Nuclei (%) [1]: 18%
Population Tubulin-Different-Phenotype (%) [1]: 41%
Total Cell Count [1]: 370
Population Apoptotic (%) [2]: 37%
Population Fragmented Nuclei (%) [2]: 5%
Population Healthy Nuclei (%) [2]: 79%
Population Mitochondria Different-Phenotype (%) [2]: 68%
Population Mitotic Cells (%) [2]: 62%
Population Pyknosed Nuclei (%) [2]: 14%
Population Tubulin-Different-Phenotype (%) [2]: 24%
Total Cell Count [2]: 322
Population Apoptotic (%) [3]: 53%
Population Fragmented Nuclei (%) [3]: 8%
Population Healthy Nuclei (%) [3]: 76%
Population Hoechst High Intensity Objects (%) [3]: 12%
Population Membrane Permeable-Phenotype (%) [3]: 0%
Population Mitochondria Different-Phenotype (%) [3]: 65%
Population Mitotic Cells (%) [3]: 46%
Population Normal (%) [3]: 87%
Population Pyknosed Nuclei (%) [3]: 14%
Population Tubulin-Different-Phenotype (%) [3]: 54%
Total Cell Count [3]: 438
Population Apoptotic (%) [4]: 60%
Population Fragmented Nuclei (%) [4]: 6%
Population Healthy Nuclei (%) [4]: 78%
Population Hoechst High Intensity Objects (%) [4]: 8%
Population Mitochondria Different-Phenotype (%) [4]: 81%
Population Mitotic Cells (%) [4]: 40%
Population Normal (%) [4]: 91%
Population Tubulin-Different-Phenotype (%) [4]: 55%
Total Cell Count [4]: 371
Population Apoptotic (%) [5]: 43%
Population Fragmented Nuclei (%) [5]: 9%
Population Healthy Nuclei (%) [5]: 80%
Population Hoechst High Intensity Objects (%) [5]: 4%
Population Membrane Permeable-Phenotype (%) [5]: 1%
Population Mitochondria Different-Phenotype (%) [5]: 29%
Population Mitotic Cells (%) [5]: 56%
Population Normal (%) [5]: 95%
Population Pyknosed Nuclei (%) [5]: 10%
Population Tubulin-Different-Phenotype (%) [5]: 20%
Total Cell Count [5]: 512
Population Apoptotic (%) [6]: 40%
Population Fragmented Nuclei (%) [6]: 6%
Population Healthy Nuclei (%) [6]: 83%
Population Hoechst High Intensity Objects (%) [6]: 6%
Population Membrane Permeable-Phenotype (%) [6]: 0%
Population Mitochondria Different-Phenotype (%) [6]: 46%
Population Mitotic Cells (%) [6]: 59%
Population Normal (%) [6]: 93%
Population Pyknosed Nuclei (%) [6]: 9%
Population Tubulin-Different-Phenotype (%) [6]: 19%
Total Cell Count [6]: 406
Population Apoptotic (%) [7]: 37%
Population Fragmented Nuclei (%) [7]: 10%
Population Healthy Nuclei (%) [7]: 77%
Population Hoechst High Intensity Objects (%) [7]: 8%
Population Membrane Permeable-Phenotype (%) [7]: 0%
Population Mitochondria Different-Phenotype (%) [7]: 51%
Population Mitotic Cells (%) [7]: 62%
Population Normal (%) [7]: 91%
Population Pyknosed Nuclei (%) [7]: 11%
Population Tubulin-Different-Phenotype (%) [7]: 48%
Total Cell Count [7]: 556
Population Apoptotic (%) [8]: 42%
Population Healthy Nuclei (%) [8]: 79%
Population Hoechst High Intensity Objects (%) [8]: 12%
Population Mitochondria Different-Phenotype (%) [8]: 64%
Population Mitotic Cells (%) [8]: 57%
Population Normal (%) [8]: 87%
Population Pyknosed Nuclei (%) [8]: 9%
Population Tubulin-Different-Phenotype (%) [8]: 43%
Total Cell Count [8]: 425
Population Apoptotic (%) [9]: 13%
Population Fragmented Nuclei (%) [9]: 12%
Population Healthy Nuclei (%) [9]: 80%
Population Hoechst High Intensity Objects (%) [9]: 4%
Population Membrane Permeable-Phenotype (%) [9]: 1%
Population Mitochondria Different-Phenotype (%) [9]: 21%
Population Mitotic Cells (%) [9]: 86%
Population Normal (%) [9]: 95%
Population Pyknosed Nuclei (%) [9]: 7%
Population Tubulin-Different-Phenotype (%) [9]: 16%
Total Cell Count [9]: 763
Population Apoptotic (%) [10]: 35%
Population Fragmented Nuclei (%) [10]: 11%
Population Healthy Nuclei (%) [10]: 81%
Population Hoechst High Intensity Objects (%) [10]: 3%
Population Mitochondria Different-Phenotype (%) [10]: 23%
Population Mitotic Cells (%) [10]: 65%
Population Normal (%) [10]: 96%
Population Pyknosed Nuclei (%) [10]: 6%
Population Tubulin-Different-Phenotype (%) [10]: 10%
Total Cell Count [10]: 633
Population Apoptotic (%) [11]: 26%
Population Fragmented Nuclei (%) [11]: 13%
Population Healthy Nuclei (%) [11]: 76%
Population Hoechst High Intensity Objects (%) [11]: 5%
Population Membrane Permeable-Phenotype (%) [11]: 0%
Population Mitochondria Different-Phenotype (%) [11]: 35%
Population Mitotic Cells (%) [11]: 73%
Population Normal (%) [11]: 94%
Population Pyknosed Nuclei (%) [11]: 9%
Population Tubulin-Different-Phenotype (%) [11]: 25%
Total Cell Count [11]: 786
Population Apoptotic (%) [12]: 43%
Population Fragmented Nuclei (%) [12]: 10%
Population Healthy Nuclei (%) [12]: 82%
Population Hoechst High Intensity Objects (%) [12]: 6%
Population Mitochondria Different-Phenotype (%) [12]: 32%
Population Mitotic Cells (%) [12]: 56%
Population Normal (%) [12]: 93%
Population Pyknosed Nuclei (%) [12]: 6%
Population Tubulin-Different-Phenotype (%) [12]: 20%
Total Cell Count [12]: 676

O=C(O)CCC/C=C\CC1C(O)CC(O)C1/C=C/C(O)COc1cccc(Cl)c1 (stereo unspecified) [CLOPROSTENOL]
Population Apoptotic (%) [1]: 31%
Population Fragmented Nuclei (%) [1]: 7%
Population Healthy Nuclei (%) [1]: 81%
Population Hoechst High Intensity Objects (%) [1]: 9%
Population Membrane Permeable-Phenotype (%) [1]: 0%
Population Mitochondria Different-Phenotype (%) [1]: 44%
Population Mitotic Cells (%) [1]: 68%
Population Normal (%) [1]: 90%
Population Pyknosed Nuclei (%) [1]: 10%
Population Tubulin-Different-Phenotype (%) [1]: 35%
Total Cell Count [1]: 458
Population Apoptotic (%) [2]: 40%
Population Fragmented Nuclei (%) [2]: 6%
Population Healthy Nuclei (%) [2]: 80%
Population Hoechst High Intensity Objects (%) [2]: 7%
Population Mitochondria Different-Phenotype (%) [2]: 56%
Population Mitotic Cells (%) [2]: 59%
Population Normal (%) [2]: 92%
Population Pyknosed Nuclei (%) [2]: 13%
Population Tubulin-Different-Phenotype (%) [2]: 23%
Total Cell Count [2]: 341
Population Apoptotic (%) [3]: 45%
Population Fragmented Nuclei (%) [3]: 7%
Population Healthy Nuclei (%) [3]: 77%
Population Hoechst High Intensity Objects (%) [3]: 6%
Population Membrane Permeable-Phenotype (%) [3]: 0%
Population Mitochondria Different-Phenotype (%) [3]: 63%
Population Mitotic Cells (%) [3]: 54%
Population Normal (%) [3]: 93%
Population Pyknosed Nuclei (%) [3]: 14%
Population Tubulin-Different-Phenotype (%) [3]: 41%
Total Cell Count [3]: 395
Population Apoptotic (%) [4]: 51%
Population Fragmented Nuclei (%) [4]: 8%
Population Hoechst High Intensity Objects (%) [4]: 13%
Population Mitochondria Different-Phenotype (%) [4]: 68%
Population Mitotic Cells (%) [4]: 48%
Population Normal (%) [4]: 86%
Population Tubulin-Different-Phenotype (%) [4]: 37%
Total Cell Count [4]: 357
Population Apoptotic (%) [5]: 22%
Population Fragmented Nuclei (%) [5]: 11%
Population Healthy Nuclei (%) [5]: 76%
Population Hoechst High Intensity Objects (%) [5]: 7%
Population Membrane Permeable-Phenotype (%) [5]: 1%
Population Mitochondria Different-Phenotype (%) [5]: 25%
Population Mitotic Cells (%) [5]: 77%
Population Normal (%) [5]: 92%
Population Pyknosed Nuclei (%) [5]: 11%
Population Tubulin-Different-Phenotype (%) [5]: 28%
Total Cell Count [5]: 612
Population Apoptotic (%) [6]: 34%
Population Fragmented Nuclei (%) [6]: 7%
Population Healthy Nuclei (%) [6]: 83%
Population Hoechst High Intensity Objects (%) [6]: 5%
Population Membrane Permeable-Phenotype (%) [6]: 0%
Population Mitochondria Different-Phenotype (%) [6]: 37%
Population Mitotic Cells (%) [6]: 65%
Population Normal (%) [6]: 94%
Population Pyknosed Nuclei (%) [6]: 9%
Population Tubulin-Different-Phenotype (%) [6]: 16%
Total Cell Count [6]: 477
Population Apoptotic (%) [7]: 46%
Population Fragmented Nuclei (%) [7]: 10%
Population Healthy Nuclei (%) [7]: 78%
Population Hoechst High Intensity Objects (%) [7]: 7%
Population Membrane Permeable-Phenotype (%) [7]: 0%
Population Mitochondria Different-Phenotype (%) [7]: 46%
Population Mitotic Cells (%) [7]: 54%
Population Normal (%) [7]: 92%
Population Pyknosed Nuclei (%) [7]: 10%
Population Tubulin-Different-Phenotype (%) [7]: 35%
Total Cell Count [7]: 490
Population Fragmented Nuclei (%) [8]: 12%
Population Hoechst High Intensity Objects (%) [8]: 11%
Population Mitochondria Different-Phenotype (%) [8]: 55%
Population Mitotic Cells (%) [8]: 53%
Population Normal (%) [8]: 88%
Population Pyknosed Nuclei (%) [8]: 9%
Population Tubulin-Different-Phenotype (%) [8]: 31%
Total Cell Count [8]: 483
Population Apoptotic (%) [9]: 20%
Population Fragmented Nuclei (%) [9]: 15%
Population Healthy Nuclei (%) [9]: 77%
Population Hoechst High Intensity Objects (%) [9]: 4%
Population Membrane Permeable-Phenotype (%) [9]: 1%
Population Mitochondria Different-Phenotype (%) [9]: 15%
Population Mitotic Cells (%) [9]: 79%
Population Normal (%) [9]: 95%
Population Pyknosed Nuclei (%) [9]: 6%
Population Tubulin-Different-Phenotype (%) [9]: 15%
Total Cell Count [9]: 956
Population Apoptotic (%) [10]: 28%
Population Fragmented Nuclei (%) [10]: 13%
Population Healthy Nuclei (%) [10]: 81%
Population Hoechst High Intensity Objects (%) [10]: 5%
Population Mitochondria Different-Phenotype (%) [10]: 20%
Population Mitotic Cells (%) [10]: 71%
Population Normal (%) [10]: 94%
Population Pyknosed Nuclei (%) [10]: 5%
Population Tubulin-Different-Phenotype (%) [10]: 11%
Total Cell Count [10]: 703
Population Apoptotic (%) [11]: 33%
Population Fragmented Nuclei (%) [11]: 16%
Population Healthy Nuclei (%) [11]: 76%
Population Hoechst High Intensity Objects (%) [11]: 7%
Population Membrane Permeable-Phenotype (%) [11]: 0%
Population Mitochondria Different-Phenotype (%) [11]: 32%
Population Mitotic Cells (%) [11]: 66%
Population Normal (%) [11]: 92%
Population Pyknosed Nuclei (%) [11]: 6%
Population Tubulin-Different-Phenotype (%) [11]: 18%
Total Cell Count [11]: 659
Population Apoptotic (%) [12]: 25%
Population Fragmented Nuclei (%) [12]: 18%
Population Healthy Nuclei (%) [12]: 75%
Population Hoechst High Intensity Objects (%) [12]: 6%
Population Membrane Permeable-Phenotype (%) [12]: 1%
Population Mitochondria Different-Phenotype (%) [12]: 25%
Population Mitotic Cells (%) [12]: 74%
Population Normal (%) [12]: 93%
Population Pyknosed Nuclei (%) [12]: 5%
Total Cell Count [12]: 731
